This note sets out measurements from ChEMBL document CHEMBL2424590, “4-[18F]Fluoro-m-hydroxyphenethylguanidine: a radiopharmaceutical for quantifying regional cardiac sympathetic nerve density with positron emission tomography” (J Med Chem, 2013).

The nature of series [1]: Drug uptake in rhesus macaque monkey myocardium at 0.1 mCi by Patlak plot analysis. The class given is ADME, tissue-based, Macaca mulatta. As to conditions: in vivo; call rule not given here. The procedure, abridged:
(§1)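 Same monkey for all studies. Desipramine (0.010, 0.0316, 0.10 or 1.0 mg/kg; n = 1 each) in 2.0 mL saline infused i.v. over 20 min, with tracer injected 10 min after the infusion ended; 4 control studies. ROIs on myocardium and basal LV blood pool drawn on summed final four frames. Cp(t) derived from Cwb(t) × intact fraction × Cp/Cwb. Ki from compartmental modelling and Kp as Patlak slope, fitted against DMI dose to a variable-slope sigmoidal model.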

Series [2] concerns Bone. The series is described as follows: Biodistribution in Sprague-Dawley rat bone at 20 to 120 uCi, iv after 120 mins by gamma counting analysis. The class given is ADME, organism-based, Bone element. As to conditions: in vivo, 2 h. The essentials:
(§2)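 Sprague-Dawley rats (280–330 g), 2 male and 2 female per time point (5, 30, 60, 120 min), under light isoflurane, received a tail-vein bolus of 20–120 μCi tracer in 0.05–0.10 mL isotonic 60 mM sodium phosphate, pH 5.4. Tissues were weighed and gamma-counted. Decay-corrected dpm/g was normalized to injected dpm per kg body weight (%ID·kg/g).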

Another series relates to Testes. Nature of the series: Biodistribution in Sprague-Dawley rat testes at 20 to 120 uCi, iv after 120 mins by gamma counting analysis. The series is classed as ADME, organism-based, Testis. The settings on record: in vivo, 2 h. The essentials: (§3)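 Male and female rats (2 per sex per time point, 280–330 g) under light isoflurane given tail-vein bolus of 20–120 μCi tracer in 0.05–0.10 mL isotonic 60 mM sodium phosphate, pH 5.4. Tissues sampled at 5, 30, 60 or 120 min, weighed and gamma-counted. Decay-corrected dpm per gram normalised to injected dpm and body weight, given as %ID·kg/g.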

In series [3] the test system is Rattus norvegicus. Nature of the series: Biodistribution in Sprague-Dawley rat uterus at 20 to 120 uCi, iv after 120 mins by gamma counting analysis. The series is classed as ADME, organism-based. As to conditions: in vivo, 2 h. The essentials:
as §3

For another series, the system named is Kidney. Nature of the series: Biodistribution in Sprague-Dawley rat kidney at 20 to 120 uCi, iv after 120 mins by gamma counting analysis. The class given is ADME, organism-based. As to conditions: in vivo, 2 h. The procedure, abridged: as §2
For series [4], the system named is Rattus norvegicus. Nature of the series: Biodistribution in Sprague-Dawley rat eyeballs at 20 to 120 uCi, iv after 120 mins by gamma counting analysis. The class given is ADME, organism-based, Eyeball of camera-type eye. The settings on record: in vivo, 2 h. The procedure, abridged:
as §2

The test system of another series is Blood. Nature of the series: Biodistribution in Sprague-Dawley rat blood at 20 to 120 uCi, iv after 60 mins by gamma counting analysis. The class given is ADME, organism-based. The settings on record: in vivo, 1 h. The procedure, abridged: as §2
Series [5] deals with Bone. Nature of the series: Biodistribution in Sprague-Dawley rat bone at 20 to 120 uCi, iv after 60 mins by gamma counting analysis. The class given is ADME, organism-based, Bone element. As to conditions: in vivo, 1 h. The procedure, abridged:
as §2

In the next series the test system is Adrenal. The series is described as follows: Biodistribution in Sprague-Dawley rat adrenal at 20 to 120 uCi, iv after 60 mins by gamma counting analysis. The series is classed as ADME, organism-based, Adrenal tissue. As to conditions: in vivo, 1 h. The essentials: as §2
In the next series the test system is Spleen. The series is described as follows: Biodistribution in Sprague-Dawley rat spleen at 20 to 120 uCi, iv after 60 mins by gamma counting analysis. The series is classed as ADME, organism-based. The settings on record: in vivo, 1 h. The procedure, abridged:
as §3

For series [6], the system named is Liver. Nature of the series: Biodistribution in Sprague-Dawley rat liver at 20 to 120 uCi, iv after 60 mins by gamma counting analysis. The class given is ADME, organism-based. The settings on record: in vivo, 1 h. The procedure, abridged:
as §2

Series [7] concerns Rattus norvegicus. Nature of the series: Biodistribution in Sprague-Dawley rat stomach at 20 to 120 uCi, iv after 30 mins by gamma counting analysis. The class given is ADME, organism-based. As to conditions: in vivo, 0.5 h. The procedure, abridged:
as §3

A further series relates to Brain. The series is described as follows: Biodistribution in Sprague-Dawley rat brain at 20 to 120 uCi, iv after 30 mins by gamma counting analysis. The class given is ADME, organism-based. The settings on record: in vivo, 0.5 h. The procedure, abridged:
as §2

Series [8] has as its system Bone. The series is described as follows: Biodistribution in Sprague-Dawley rat bone at 20 to 120 uCi, iv after 5 mins by gamma counting analysis. The series is classed as ADME, organism-based, Bone element. The settings on record: in vivo. The procedure, abridged: as §2
Series [9] concerns Rattus norvegicus. The series is described as follows: Biodistribution in Sprague-Dawley rat uterus at 20 to 120 uCi, iv after 5 mins by gamma counting analysis. As to conditions: in vivo. The series is classed as ADME, organism-based. The procedure, abridged:
as §3

Series [10] relates to Liver. Nature of the series: Biodistribution in Sprague-Dawley rat liver at 20 to 120 uCi, iv after 5 mins by gamma counting analysis. The series is classed as ADME, organism-based. The settings on record: in vivo. The essentials: as §2
Series [11] is described as follows: Drug metabolism in rhesus macaque monkey spinal column assessed as fluorine-18 level at 5 to 6 mCi, iv after 90 mins by sagittal PET analysis. As to conditions: in vivo, 1.5 h. The class given is ADME, organism-based, Macaca mulatta.
Series [12] in a line: Drug uptake in rhesus macaque monkey heart at 5 to 6 mCi, iv after 90 mins by PET analysis in presence of 0.010 mg/kg to 1 mg/kg desipramine. As to conditions: in vivo, 1.5 h. The class given is ADME, organism-based, Macaca mulatta. The essentials: as §1
The nature of series [13]: Drug metabolism in rhesus macaque monkey spinal column assessed as fluorine-18 level at 5 to 6 mCi, iv after 90 mins by transaxial PET analysis. As to conditions: in vivo, 1.5 h. The series is classed as ADME, organism-based, Macaca mulatta.
Another series concerns Nucleic Acid. Nature of the series: Ratio of drug level in heart to blood in rhesus macaque monkey at 5 to 6 mCi, iv after 90 mins by PET analysis. The series is classed as ADME, organism-based, Macaca mulatta. The settings on record: other tissue, 1.5 h.

`N=C(N)NCCc1ccc([18F])c(O)c1` yielded a Kp in [1] of 0.302 mL/min/g. The Drug uptake is 0.016 % ID/g in the series on Bone [2]; 0.004 %IDKg/g in the series with Testes; 0.081 %IDKg/g in the series on Rattus norvegicus [3]; 0.078 %IDKg/g with Kidney; 0.026 %IDKg/g in the series on Rattus norvegicus [4]; 0.016 % ID/g in the series with Blood. For the same compound, the Drug uptake stood at 0.027 % ID/g in the series with Bone [5]; 0.193 %IDKg/g in the series with Adrenal; 0.253 %IDKg/g in the series on Spleen; 0.35 %IDKg/g in the series with Liver [6]; 0.11 %IDKg/g in the series on Rattus norvegicus [7]; 0.003 %IDKg/g with Brain. Also, the Drug uptake in the series on Bone [8] is 0.06 %ID·kg/g; with Rattus norvegicus [9] it was 0.268 %IDKg/g; in the series with Liver [10], 0.477 %IDKg/g; in series [12], “Not Active”. In addition, the Drug metabolism result in series [11] and in [13] was “Active” throughout. Besides, the Ratio with Nucleic Acid came to 3.
